One series has as its system blood-brain barrier. As to the kind of experiment: Contrast-enhanced MRI of BBB integrity. The series is classed as in vivo, mouse. As to conditions: wild-type mice, tail-vein injection, 7-T T1-weighted MRI over 20 min, n = 4. A digest of the protocol: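 Mice received targeting or nontargeting siRNA (20 μg complexed with in vivo-jetPEI in 10% glucose, 15 min at room temperature). On a 7-T small-animal MRI, scans ran before and after tail-vein 100 μl of 1:3-diluted Gd-DTPA (0.5 M stock), monitored 20 min. Settings: TR/TE 500/2.7 ms, 30° flip angle, 8 repetitions. Hippocampal bolus-chase clearance was analysed blind to treatment.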

A further series relates to claudin-5 and occludin. As to the kind of experiment: Tight junction protein levels after Aβ treatment. The settings on record: brain endothelial cells, increasing doses, 12 hours after treatment, Western blot. The series is classed as cell-based, mouse. Put shortly: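 Bend.3 mouse brain endothelial cells were grown in DMEM with 20% FCS and 2 mM sodium pyruvate at 37°C, 5% CO2. They were exposed 12 h to increasing concentrations of Aβ(1–40) peptide forms, with unmodified monomer at 0.1 to 1 μM. Cells were lysed in tris/2% SDS/10 mM DTT buffer and spun 12,000 rpm for 20 min at 4°C. Tight junction proteins were measured by Western blot densitometry, n = 3 […] per concentration.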
For orientation: A western blot detects proteins with antibodies after separation by electrophoresis.

The conditions of series [1]: cited from earlier work.

Here are results for four molecules from publication PMC4610013 (Science Advances, 2015).

Turning to `O=C([O-])CN(CCN(CC(=O)[O-])CC(=O)O)CCN(CC(=O)[O-])CC(=O)O.[Gd+3]` [Gd-DTPA, gadolinium–diethylenetriamine pentaacetic acid], the “extravasation of MRI contrast agent after claudin-5 and occludin cosuppression” value in the series with blood-brain barrier is on record as “increased extravasation”.

For “Aβ(1–40): unmodified Aβ(1–40) monomer isolated by size exclusion chromatography”, the “levels of claudin-5 and occludin protein” value in the series on claudin-5 and occludin is listed as “dose-dependent decrease”.

Take “Aβ(1–40)DiY: dityrosine cross-linked dimer prepared by oxidative cross-linking of Aβ(1–40)”: the “levels of claudin-5 and occludin protein” value in the series with claudin-5 and occludin was “down-regulated”.

Take Aβ(1–40)F19P: the propensity for aggregation entry in series [1] is on record as “little or no propensity for aggregation”. Also, the “levels of claudin-5 and occludin protein” value in the series on claudin-5 and occludin was “down-regulated”.
